Rows were chosen to be rich in hits. Some 4.3% of all compounds tested hit in one or more screens of this group.
ALR inh = inhibitors of human sulfhydryl oxidase ALR. hit rate 3.8% among 290,000. P55789. inhibition, % (concentration not given with the values). purified ALR, DTT oxidation, H2O2 HRP-luminol luminescence;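 active means mean replicate inhibition above about 79%, with every replicate also reaching it, limit read from the data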
Target sequence (P55789 whole entry, looked up): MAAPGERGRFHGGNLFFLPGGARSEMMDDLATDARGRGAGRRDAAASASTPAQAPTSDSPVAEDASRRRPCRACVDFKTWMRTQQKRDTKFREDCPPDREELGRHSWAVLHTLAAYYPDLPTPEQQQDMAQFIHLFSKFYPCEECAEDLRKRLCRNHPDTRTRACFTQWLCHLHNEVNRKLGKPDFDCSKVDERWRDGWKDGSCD
RBBP9 inhibitor = human RBBP9 hydrolase inhibition; O75884; recombinant RBBP9, FP-Rh probe fluorescence polarization; inhibition, % at 7.94 µM; hit rate 0.2% among 220,000; AID 1515;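 active means inhibition above the campaign mean of all tested compounds plus 3 SD, cut at about 14% in these data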;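 further: plate controls were DMSO wells with RBBP9 for no effect and wells lacking RBBP9 protein for full effect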
Target sequence (O75884 whole entry, looked up): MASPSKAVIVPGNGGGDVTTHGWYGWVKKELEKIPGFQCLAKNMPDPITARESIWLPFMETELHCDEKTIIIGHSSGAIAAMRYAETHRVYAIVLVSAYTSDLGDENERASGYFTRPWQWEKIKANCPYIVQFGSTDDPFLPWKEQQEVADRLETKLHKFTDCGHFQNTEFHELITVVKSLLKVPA
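Assay system: recombinant human RBBP9; Reagent: Serine-hydrolase probe FP-Rh, 375 nM pre-mixing; Doses: 7.94 µM single dose, 0.794% DMSO; Incubation: 30 min then 45 min, 25 °C; Detection: fluorescence polarization (mP), excitation 525 nm, emission 598 nm; Evaluation: percent inhibition from mP, scaled between DMSO and no-protein wells.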
PREPL inh = human PREPL enzyme inhibition; AID 2751; recombinant PREPL, fluorescence polarization activity-based probe; hit rate 0.68% among 320,000; inhibition, % at 5.96 µM; Q4J6C6; in the data active means inhibition above about 43%;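 further: 0% = enzyme with DMSO and 100% = wells lacking enzyme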
Rin1 Abl inh = inhibitors of human Rin1-Abl protein interaction; P00519+Q13671; TR-FRET Rin1/Abl binding, biochemical; inhibition, % at 7.35 µM; hit rate 0.4% among 360,000; AID 588664; in the data active means inhibition above about 5%, passing the limit was not always enough
SUMO HTRF inh = blocks human SUMOylation mediated by UBC9; P63279; HTRF SUMOylation assay, SAE1/SAE2 + UBC9, in vitro; inhibition, % at 35 µM; hit rate 0.36% among 290,000; AID 2006; in the data active means inhibition above about 50%, passing the limit was not always enough
UBC13 polyUb = human UBC13 polyubiquitination inhibition; P61088; UBC13 polyubiquitin chain formation, TR-FRET; inhibition, % at 20 µM; hit rate 0.47% among 330,000; in the data active means inhibition above about 45%, passing the limit was not always enough
Target sequence (P61088 whole entry, looked up): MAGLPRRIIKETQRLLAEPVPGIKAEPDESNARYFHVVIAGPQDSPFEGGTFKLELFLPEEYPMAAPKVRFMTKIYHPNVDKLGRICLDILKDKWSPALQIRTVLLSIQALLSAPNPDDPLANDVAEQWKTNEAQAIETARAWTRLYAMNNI
The depositor's hits bear a star; i = inactive; u = inconclusive; x = no result given.

SMILES	ALR inh	RBBP9 inhibitor	PREPL inh	Rin1 Abl inh	SUMO HTRF inh	UBC13 polyUb
CCOc1ccc(N2CC(C(=O)NC3CCCC3)CC2=O)cc1 (centres undefined)	-9	x	-1	4	13	5
O=C(Nc1nc(-c2ccc(F)cc2)cs1)c1cccc(N2C(=O)CCC2=O)c1	-1	x	4	-1	8	4
CCn1c(SCc2nc3sc(C(=O)O)c(C)c3c(=O)[nH]2)nc2ccccc21	98*	0	-7	2	55*	-20
CC1=C/C(=N\OS(=O)(=O)c2ccccc2)C(C)=CC1=O	99*	-3	7	-5	5	-6
CSc1ccc(CN2CCC2(C)C(=O)NC2CCc3ccccc32)cc1 (centres undefined)	x	x	x	-5	x	x
Cc1ccccc1CN1CCCC(C(=O)Nc2ccccc2Oc2cccnc2)C1 (centres undefined)	0	x	3	5	3	-3
O=C(NC1CCCC1)c1ccc(CSc2nc3ccncc3n2Cc2ccc(F)cc2)cc1	99*	-10	12	0	8	7
O=C(CCCN1C(=O)/C(=C/c2ccccc2OC(F)F)SC1=S)Nc1cccnc1	x	x	-2	-2	x	-12
O=C(O)c1ccccc1-c1c2cc(I)c(=O)c(I)c-2oc2c(I)c(O)c(I)cc12	82*	x	i	9	x	1
COc1ccc(-c2ccc(CCC(=O)O)n2NC(=O)c2ccc(O)cc2)cc1	98*	-3	5	3	6	5
CC(C)c1ccc(Nc2nc(Cl)nc(NCCO)n2)cc1	97*	x	-14	-3	1	-9
CCN(CC)CC(=O)N1c2ccccc2Sc2ccccc21	12	x	-11	-1	12	2
COC(=O)c1ccc(/C=C(\C#N)c2ccccn2)cc1	2	3	-4	0	-8	-10
C=CCSC1=N/C(=C\c2sccc2C)C(=O)S1	53	-1	4	-4	14	0
Cc1ccc(S(=O)(=O)NCC(C)n2nc(C)nc2C)cc1 (centres undefined)	-69	x	-1	0	12	6
Cn1c2ccccc2c(=O)c2ccc(NCc3ccc4c(c3)OCO4)cc21	x	x	x	-5	x	x
CC(C)C(NC(=O)C1(NC(=O)OCc2ccccc2)CCCC1)C(=O)O (centres undefined)	x	x	x	2	x	x
C/C(=N/NC(=O)CSc1nc2ccccc2n1C)c1ccncc1	-9	-1	-10	2	8	-3
CC(C(=O)Nc1ccc(O)cc1C(=O)O)N1C(=O)/C(=C\c2cccs2)SC1=S (centres undefined)	87*	x	3	-2	35	-14
COc1ccccc1C(=O)Nc1sc2c(c1C(=O)NCc1ccco1)CCCC2	3	6	-1	0	61*	7
C[C@H]1CN([C@@H](C)CO)C(=O)CCCn2cc(nn2)CO[C@@H]1CN(C)S(=O)(=O)c1ccc(Oc2ccccc2)nc1	x	x	x	-2	x	x
O=C(NNC(=S)NC(=O)c1ccc(Br)cc1)c1cccc([N+](=O)[O-])c1	99*	x	-7	1	-107	-13
N#C/C(=C/c1ccc2c(c1)OCO2)C(=O)Nc1ccc(O)cc1	-292	-12	-1	-9	-2	17
CCOC(=O)Cn1c2ccc(OC)cc2c2nc3ccccc3nc21	-3	-7	13	-8	54*	-21
O=C(CNc1ccccc1)N/N=C/c1c[nH]c2ccccc12	89*	5	1	-1	9	4
SMILES	ALR inh	RBBP9 inhibitor	PREPL inh	Rin1 Abl inh	SUMO HTRF inh	UBC13 polyUb
COc1ccc(/C=C2\SC(N)=NC2=O)cc1	-3	x	x	-7	4	-4
O=C(NC(=S)Nc1ccccc1N1CCCC1)c1ccccc1[N+](=O)[O-]	98*	1	18	-2	-6	x
S=c1[nH]cc(-c2ccc(Cl)cc2)n1Cc1ccccc1	4	-8	5	2	2	-5
CN(CC(=O)Nc1ccc(F)cc1)C(=O)COC(=O)c1cc(S(=O)(=O)N(C)C)ccc1N1CCCC1	-1	x	22	0	x	-8
COc1cc(C)nc(Oc2ccc(/C=N/O)cc2)n1	98*	-4	13	-2	13	0
O=c1oc2ccccc2cc1-c1ccc(O)cc1	95*	-8	8	-4	0	-17
CCOC(=O)/C(=N\Nc1ccc(Br)cc1)N1CC(C)OC(C)C1 (centres undefined)	100*	0	6	1	8	1
Cc1ccc(CNC(=O)CS(=O)Cc2nc(-c3ccccc3F)oc2C)cc1 (centres undefined)	96*	x	-3	-1	12	-4
Cc1ccc(CCNC(=O)CN(C)S(=O)(=O)c2ccc3c(c2)n(C)c(=O)c(=O)n3C)cc1	-3	-5	23	0	24	-13
CC(C)COP(=O)(OCC(C)C)C(O)c1ccc(N(C)C)cc1 (centres undefined)	92*	0	17	-4	-5	1
O=C(O)Cn1c(=O)c2c3c(sc2n(Cc2ccc(Cl)cc2Cl)c1=O)CCCC3	76*	x	x	-2	-8	x
CCOc1ccc(CCNC(=O)CS(=O)Cc2nc(-c3ccc(OC)cc3)oc2C)cc1OCC (centres undefined)	99*	x	11	1	21	-11
CC(C)(C)c1cc(=O)n(-c2ccccc2)[nH]1	-121	-3	31	13*	98	x
O=C(C1=COCCO1)N(Cc1nnc(-c2ccc(Cl)cc2)o1)C1CC1	-12	x	6	-2	x	6
CCn1c(-c2cc(Br)ccc2O)n[nH]c1=S	98*	-8	-2	4	x	22
CC(C)n1c(CNC(=O)c2ccccc2F)nnc1SCC(=O)NC1CCCCC1	x	x	x	3	x	x
C1=C(c2ccco2)N2CCN=C2S1	80*	x	4	-1	6	-8
COC(=O)c1ccc(OC(=O)c2cccnc2SC)cc1	x	x	10	0	-14	1
CN(C)c1nc(N)nc2c1ncn2C1OC(CO)CC1O (centres undefined)	x	x	x	2	x	x
COc1ccc(-c2ccnc3nc(/N=C/N(C)C)nn23)cc1	2	-3	0	x	57*	32
O=C(Nc1ccc(Nc2ccncc2)cc1)c1ccc(Nc2ccnc3ccc([N+](=O)[O-])cc23)cc1	x	7	x	1	69*	x
CSc1ccc(CNc2ncc(-c3cccc([N+](=O)[O-])c3)n2C)cc1	98*	x	28	-2	2	4
COc1cccc(-n2c(SCc3cc(=O)oc4cc(O)c(O)cc34)nc3ccccc3c2=O)c1	-24	-18	33	-4	79*	x
COCCCN1C(=O)C(CC(=O)NCCCN(C)C)CC(C(=O)N2CCOCC2)=C1C (centres undefined)	x	x	x	-1	x	x
Oc1cccc(NC(=S)N=Nc2c(O)[nH]c3ccccc23)c1	99*	-1	13	-4	-100	u
CCN(CC)c1ccc(/C=N/N2C(C)CCCC2C)c(O)c1 (centres undefined)	98*	x	-5	-2	2	-2

Screens: PubChem BioAssay, several laboratories
